Shown are actives, neighbours in structure and some others; about 3.6% of the full set was active somewhere.
PAFAH2 FP inh = inhibitors of human PAFAH2. Q99487. recombinant PAFAH2, FP-rhodamine activity probe, fluorescence polarization. inhibition, % at 3.39 µM. hit rate 0.99% among 340,000. AID 492956;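 active = inhibition above the mean over all tested compounds plus 3 SD, cut at about 30% in these data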;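 also: inhibitors block probe labeling of enzyme so polarization drops; 0% = enzyme with DMSO and 100% = wells lacking PAFAH2 protein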
PAFAH1B3 inh = PAFAH1B3 (human) inhibition | Q15102 | recombinant PAFAH1B3, FP-rhodamine probe, fluorescence polarization | hit rate 0.28% among 340,000 | inhibition, % at 3.39 µM;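 active = inhibition above the screen-wide average of all tested compounds plus 3 SD, cut at about 25% in these data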;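 also: 0% = enzyme with DMSO only and 100% = wells lacking PAFAH1B3 protein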
Target sequence (Q15102 whole entry, looked up): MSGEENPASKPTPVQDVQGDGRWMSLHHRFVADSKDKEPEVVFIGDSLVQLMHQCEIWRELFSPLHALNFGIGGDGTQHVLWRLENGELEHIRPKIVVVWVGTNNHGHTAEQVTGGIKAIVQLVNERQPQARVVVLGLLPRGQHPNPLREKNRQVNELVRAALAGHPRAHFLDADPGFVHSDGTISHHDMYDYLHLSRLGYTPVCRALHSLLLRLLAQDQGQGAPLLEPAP
VIM-2 inhibitor = inhibitors of Pseudomonas aeruginosa VIM-2 metallo-beta-lactamase; hit rate 0.89% among 290,000; purified VIM-2, nitrocefin hydrolysis, epi-absorbance fluorescence; inhibition, % at 5.6 µM;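 active = inhibition above the mean of all tested compounds plus 3 SD, cutoff set per screening run, cut at about 7.5% in these data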;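 also: red hydrolysis product quenches plate fluorescence so inhibitors raise well fluorescence; 0% = enzyme with DMSO and 100% = DMSO without enzyme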
IMP-1 inh = blocks Pseudomonas aeruginosa IMP-1 metallo-beta-lactamase; purified IMP-1, nitrocefin hydrolysis, epi-absorbance fluorescence; inhibition, % at 5.6 µM; hit rate 0.45% among 290,000; AID 1556;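 active = inhibition above the mean plus 3 SD of all compounds in the same screening run, cut at about 4.5% in these data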;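 also: 0% = IMP-1 with DMSO and 100% = DMSO wells lacking enzyme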
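Material – recombinant IMP-1 enzyme, purified · Amount – IMP-1 0.2 nM before substrate addition · Medium – HEPES buffer pH 7.1 with ZnSO4 and Brij 35 · Timing – 25 °C, 15 min preincubation, 25 min reaction · Measured by – plate fluorescence quenching by hydrolysis product, ex 480/em 530 nm · Read-out – percent enzyme inhibition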
PAFAH1B2 FP inh = inhibitors of human PAFAH1B2 | P68402 | recombinant PAFAH1B2, FP-rhodamine activity probe, fluorescence polarization | inhibition, % at 3.39 µM | hit rate 1.2% among 340,000;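 active = inhibition above the mean of all tested compounds plus 3 SD, cut at about 24% in these data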;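 also: 0% = enzyme with DMSO and 100% = wells lacking PAFAH1B2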
pPAFAH inh = inhibitors of human plasma PAF acetylhydrolase (pPAFAH); recombinant pPAFAH, FP-rhodamine probe fluorescence polarization; inhibition, % at 3.39 µM; hit rate 1.5% among 330,000; AID 463082;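 active = inhibition above the mean inhibition across the screen plus 3 SD, cut at about 25% in these data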;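 also: inhibitors block binding of the rhodamine activity-based probe so polarization drops; 0% = enzyme with DMSO and 100% = wells lacking pPAFAH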
Target sequence (Q13093 whole entry, looked up): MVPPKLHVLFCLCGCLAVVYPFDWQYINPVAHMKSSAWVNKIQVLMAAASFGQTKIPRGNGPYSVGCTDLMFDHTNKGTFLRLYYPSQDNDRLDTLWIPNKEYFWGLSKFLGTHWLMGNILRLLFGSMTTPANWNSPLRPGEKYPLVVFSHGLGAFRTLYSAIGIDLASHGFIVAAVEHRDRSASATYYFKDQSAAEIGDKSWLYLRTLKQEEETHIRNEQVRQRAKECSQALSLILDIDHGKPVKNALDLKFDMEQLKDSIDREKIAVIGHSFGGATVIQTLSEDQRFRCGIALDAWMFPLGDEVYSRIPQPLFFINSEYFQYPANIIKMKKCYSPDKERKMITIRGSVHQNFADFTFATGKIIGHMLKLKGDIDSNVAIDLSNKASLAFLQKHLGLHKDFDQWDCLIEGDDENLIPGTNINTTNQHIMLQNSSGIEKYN
* hit, by the source's call.

O=[N+]([O-])c1cccc(/C=N/Nc2nc(NCc3ccccc3)nc(N3CCOCC3)n2)c1O was read as PAFAH2 FP inh 0, PAFAH1B3 inh 11, VIM-2 inhibitor 2, IMP-1 inh -3, PAFAH1B2 FP inh 6 and pPAFAH inh 25*.
For CCCCn1c2ccc(F)cc2c2nnc(SCCN3CCCCC3)nc21 the results were PAFAH2 FP inh 4, PAFAH1B3 inh 2, VIM-2 inhibitor 8.4*, IMP-1 inh -4 and PAFAH1B2 FP inh 1.
For CCOC(=O)N1CCC2(CC1)C(C#N)=C(N)Oc1n[nH]c(CSc3ccc(C)cc3)c12 the results were PAFAH2 FP inh 2, PAFAH1B3 inh 3, VIM-2 inhibitor -2, IMP-1 inh -3, PAFAH1B2 FP inh 27* and pPAFAH inh 6.
For Cc1ccc(COc2ccc(/C=N/O)cc2)cc1 the results were PAFAH2 FP inh 1, PAFAH1B3 inh 1, VIM-2 inhibitor -1, IMP-1 inh -2, PAFAH1B2 FP inh 33* and pPAFAH inh 1.
`O=C(COC(=O)Cc1ccsc1)NC1CCCCCC1` gave PAFAH2 FP inh 14, PAFAH1B3 inh 4, VIM-2 inhibitor -3, IMP-1 inh -3, PAFAH1B2 FP inh 11 and pPAFAH inh 30*.
`O=C(COC(=O)c1ccccc1Cl)NC1CCCCCC1` gave PAFAH2 FP inh 79*, PAFAH1B3 inh 6, PAFAH1B2 FP inh 5 and pPAFAH inh 31*.
For CCN(CC)CCn1c(SCC(=O)Nc2ccc3c(c2)CCC3)nc2ccccc2c1=O the results were PAFAH2 FP inh 6, PAFAH1B3 inh -6, PAFAH1B2 FP inh 25* and pPAFAH inh 2.
For COC1=C(Nc2ccc(O)cc2)C(=O)c2ccccc2C1=O the results were PAFAH2 FP inh -4, PAFAH1B3 inh 4, VIM-2 inhibitor 2, IMP-1 inh -2, PAFAH1B2 FP inh 6 and pPAFAH inh 11.
COC/C=C/C1=CC2=CC(=O)C(C)(OC(=O)c3cnc4ccccc4n3)C(=O)C2=CN1CCc1c[nH]c2ccccc12 (configuration not stated) was read as pPAFAH inh 18.
COc1cc(C(F)(F)F)ccc1C(=O)NCCc1ccco1 was read as PAFAH2 FP inh 1, PAFAH1B3 inh -1, VIM-2 inhibitor -4, IMP-1 inh -3, PAFAH1B2 FP inh 7 and pPAFAH inh 7.
`CC(C)C(NC(=O)C12CC3CC(CC(C3)C1)C2)C(=O)O` (configuration not stated) gave PAFAH2 FP inh -2, PAFAH1B3 inh -1, VIM-2 inhibitor -6, IMP-1 inh -4, PAFAH1B2 FP inh 26* and pPAFAH inh 3.
Screening Cc1ccccc1NC(=O)c1cc2c(=O)n3cccc(C)c3nc2s1 returned PAFAH2 FP inh 1, PAFAH1B3 inh 2, VIM-2 inhibitor 9.2*, IMP-1 inh -2, PAFAH1B2 FP inh 5 and pPAFAH inh 7.
COc1ccc2nc3n(c(=O)c2c1)-c1ccccc1C(=O)NC3Cc1ccccc1 (configuration not stated) was read as pPAFAH inh 1.
Screening CCc1c(C)nc2ncnn2c1N1CCCC(C(=O)NCc2cccs2)C1 (configuration not stated) returned PAFAH2 FP inh 4, PAFAH1B3 inh 2, VIM-2 inhibitor -2, IMP-1 inh -2, PAFAH1B2 FP inh -2 and pPAFAH inh -2.
For Cc1ccc(N2C(=O)c3cccc4cccc(c34)C2=O)cc1 the results were PAFAH2 FP inh 6, PAFAH1B3 inh 1, VIM-2 inhibitor -6, IMP-1 inh -1, PAFAH1B2 FP inh 5 and pPAFAH inh -1.
O=C(N[C@@H](Cc1ccccc1)C(=O)OCc1ccccc1)c1ccco1 was read as PAFAH2 FP inh 1, PAFAH1B3 inh 11, PAFAH1B2 FP inh 6 and pPAFAH inh -4.
Screening COc1cc(/C=N/NC(=O)c2cncc(Br)c2)ccc1OC(=O)c1ccc2c(c1)OCO2 returned VIM-2 inhibitor 0 and IMP-1 inh 46*.
Screening Cc1ccc(S(=O)(=O)N2CCC(=O)N(C(CO)Cc3ccccc3)CC2)cc1 (configuration not stated) returned PAFAH2 FP inh 1, PAFAH1B3 inh 4, VIM-2 inhibitor -4, IMP-1 inh -3, PAFAH1B2 FP inh 24* and pPAFAH inh 0.
c1coc(-c2nnc3sc(-c4cccs4)nn23)c1 was read as PAFAH2 FP inh 18, PAFAH1B3 inh 1, VIM-2 inhibitor 7.9*, IMP-1 inh 0, PAFAH1B2 FP inh 6 and pPAFAH inh 9.
O=C(CN1CCN(S(=O)(=O)c2ccc(Br)cc2)CC1)c1ccc(O)c(O)c1 was read as PAFAH2 FP inh 14, PAFAH1B3 inh 1, VIM-2 inhibitor 2, IMP-1 inh -5, PAFAH1B2 FP inh 29* and pPAFAH inh 11.
O=C(O)c1cccc(-c2noc(-c3cccc(Cl)c3)n2)c1 was read as PAFAH2 FP inh -7, PAFAH1B3 inh 4, PAFAH1B2 FP inh 4 and pPAFAH inh 0.
NC(=O)C1CCN(CC(O)COCc2ccccc2Cl)CC1 (configuration not stated) was read as PAFAH2 FP inh -2, PAFAH1B3 inh 1, VIM-2 inhibitor -1, IMP-1 inh -2, PAFAH1B2 FP inh 3 and pPAFAH inh 5.
O=Cc1ccc(C(=O)OCC(=O)NCCC2=CCCCC2)cc1 was read as PAFAH2 FP inh 23, PAFAH1B3 inh 1, PAFAH1B2 FP inh -2 and pPAFAH inh 7.
Cc1cc(NC(=O)CSCc2ccccc2)no1 was read as PAFAH2 FP inh 9, PAFAH1B3 inh 2, VIM-2 inhibitor -2, IMP-1 inh 0, PAFAH1B2 FP inh 2 and pPAFAH inh 3.
`O=C(Nc1ccc(-c2csc(Nc3ccc(Cl)cc3)n2)cc1)c1cc([N+](=O)[O-])cc(C(F)(F)F)c1` gave PAFAH2 FP inh 20, PAFAH1B3 inh 16, PAFAH1B2 FP inh 11 and pPAFAH inh 5.
`CCn1c(CSc2nnc(-c3ccncc3)n2CCOC)nc2cc(C(=O)O)ccc21` gave PAFAH2 FP inh 47*, PAFAH1B3 inh 27*, VIM-2 inhibitor -3, IMP-1 inh -4, PAFAH1B2 FP inh 36* and pPAFAH inh 30*.
Screening CCOC(=O)C(=CNc1cc(Cl)c(-c2ccco2)c(Cl)c1)C(=O)OCC returned PAFAH2 FP inh -3, PAFAH1B3 inh -1, VIM-2 inhibitor 0, IMP-1 inh 6.1*, PAFAH1B2 FP inh -5 and pPAFAH inh 7.

Source: PubChem (The Scripps Research Institute Molecular Screening Center)
